Rows were chosen to be rich in hits. Some 4.1% of all compounds tested hit in one or more screens of this group.
MrgX1 PAM = positive allosteric modulators of MrgX1, primary screen, HEK293 cells, Fluo-4 calcium flux | FDSS; hits give high values | actives 0.63% (n = 310,000) | B-score at 10 µM | Mas-related G-protein coupled receptor member X1 (Homo sapiens), Q96LB2 | AID 588675, 2011;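 active = plate-corrected calcium response at least 3 library SD above typical, normal starting fluorescence, not activating the receptor alone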;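 also: compound read alongside a low EC10 to EC30 dose of BAM8-22 agonist; peak minus trough fluorescence over baseline measured at the second addition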
Target sequence (Q96LB2 whole entry, looked up): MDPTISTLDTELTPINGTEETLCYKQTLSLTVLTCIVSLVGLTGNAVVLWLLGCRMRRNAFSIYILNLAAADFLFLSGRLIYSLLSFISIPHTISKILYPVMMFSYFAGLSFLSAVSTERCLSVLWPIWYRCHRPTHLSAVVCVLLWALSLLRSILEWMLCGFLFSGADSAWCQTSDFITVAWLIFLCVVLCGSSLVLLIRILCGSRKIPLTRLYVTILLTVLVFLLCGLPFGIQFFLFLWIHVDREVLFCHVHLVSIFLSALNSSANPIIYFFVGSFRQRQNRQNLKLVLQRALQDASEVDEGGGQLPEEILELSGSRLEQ
MrgX1 antag = antagonists of human MrgX1 receptor, primary screen, HEK293 cells, Fluo-4 calcium flux; actives 1.3% (n = 310,000); AID 588676, 2011; B-score at 10 µM; BAM8-22 antagonism; hits give low values; Mas-related G-protein coupled receptor member X1 (Homo sapiens), Q96LB2;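 active = calcium-response B-score plate-corrected more than 3 library SD below zero, starting fluorescence within 5 deviations, no agonist response on first addition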;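 also: peak minus trough fluorescence over baseline after final BAM8-22 challenge near maximal dose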
Kir21 block = inhibitors of mouse Kir2.1 inward-rectifier potassium channel. Inward rectifier potassium channel 2 (Mus musculus), P35561. HEK293-Kir2.1, FluxOR thallium flux fluorescence; hits give low values. B-score at 10 µM. actives 0.85% (n = 310,000);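 active = fluorescence ratio B-score at or below minus 3 SD of library scores, with starting-brightness B-score within 2 SD, cut at about -4.2 in these data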;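 also: channel flux triggered by added potassium and thallium sulfate stimulus; B-score of peak minus minimum fluorescence over baseline after thallium stimulus; more negative B-score means stronger Kir2.1 block with less thallium influx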
Target sequence (P35561 whole entry, looked up): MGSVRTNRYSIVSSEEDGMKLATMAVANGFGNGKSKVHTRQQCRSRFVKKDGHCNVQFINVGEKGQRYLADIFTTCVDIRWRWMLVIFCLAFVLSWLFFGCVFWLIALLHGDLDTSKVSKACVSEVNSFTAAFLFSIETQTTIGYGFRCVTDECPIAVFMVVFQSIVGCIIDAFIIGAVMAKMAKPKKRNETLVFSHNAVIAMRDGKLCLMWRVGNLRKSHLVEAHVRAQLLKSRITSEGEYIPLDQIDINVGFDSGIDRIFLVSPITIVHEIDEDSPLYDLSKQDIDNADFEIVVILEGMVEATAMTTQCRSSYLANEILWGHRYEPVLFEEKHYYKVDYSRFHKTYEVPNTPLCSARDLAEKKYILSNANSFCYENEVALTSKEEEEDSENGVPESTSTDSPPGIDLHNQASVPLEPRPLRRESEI
MrgX1 agonist = agonists of human MrgX1 receptor, primary screen, HEK293 cells, Fluo-4 calcium flux; AID 588627, 2011; Fluo-4 calcium fluorescence, agonist mode; hits give high values; actives 0.44% (n = 310,000); B-score at 10 µM;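 active = calcium response B-score plate-corrected fluorescence ratio at least 3 library SD, with starting fluorescence B-score inside 5 SD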
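times = overnight plating, then 30 min 37 °C plus 30 min room-temperature dye loading | assay system = stable human MrgX1 HEK293 cell line | input = fifteen thousand cells per well | signal = kinetic calcium dye fluorescence, Fluo-4 NW | dosing = compound delivered in addition one of three | read-out = B-scored fluorescence response ratio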
RGS4 inh = RGS4 inhibitors, primary screen, cell-based, HEK293 M3R inducible RGS4, calcium flux; Regulator of G-protein signaling 4 (Homo sapiens), P49798; Fluo-4 calcium flux; hits give high values; triggered by carbachol at its EC20; B-score at 10 µM; actives 0.45% (n = 310,000);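 active = B-score, a plate-corrected calcium signal, over three deviations above library mean, with baseline fluorescence within five deviations of library mean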;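 also: RGS4 expression induced by doxycycline in cells with stable M3 receptor; B-score is computed from the integrated fluorescence ratio over baseline after carbachol; higher B-score means a larger calcium signal and so more RGS4 inhibition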
RGS4 pot = RGS4 potentiators or activators, primary screen, cell-based, HEK293 M3R inducible RGS4, calcium flux; carbachol calcium flux Fluo4; hits give low values; AID 463111, 2010; actives 0.92% (n = 310,000); B-score at 10 µM;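 active = B-score of the integrated calcium signal more than 4 SD below the library mean, with starting fluorescence not abnormally high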;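 also: negative B-score means reduced calcium response which marks RGS4 activation or potentiation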
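Assay system: Inducible-RGS4 HEK293 cells carrying M3 receptor | Schedule: Compound preincubation 20 min at room temperature before agonist | Signal: Kinetic calcium fluorescence imaging with Fluo4-AM dye, 2 µM | Read-out basis: B score from integrated fluorescence ratio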
MrgX1 PAM conf = MrgX1 positive allosteric modulators, duplicate retest, confirmation, HEK293 cells, Fluo-4 calcium flux; AID 602413, 2012; Fluo-4 calcium fluorescence, FDSS; actives 13% (n = 1,200); activation (ratio percentage), % at 10 µM; shares compounds with MrgX1 PAM;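 active = ratio at least 3 SD above the weak peptide control, stable starting fluorescence, no direct agonism earlier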;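 also: compound followed by low BAM8-22 agonist challenge near EC20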
HEK293 Ca flux = nonspecific calcium signal in parental HEK293, confirmation, counter-screen for MrgX1 antagonist project, parental HEK293 cells, Fluo-4 calcium flux; shares compounds with MrgX1 antag; Fluo-4 calcium fluorescence, FDSS; actives 2% (n = 4,000); fluorescence ratio F(max-min)/F0 at 10 µM;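 active = duplicate-averaged calcium fluorescence ratio at least three times the standard deviation of buffer wells, a nonspecific response in parental cells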
HEK293 Ca counter = calcium response in parental HEK293 cells, primary screen, counter-screen for MrgX1 allosteric activator project, cell-based, Fluo-4 calcium flux, duplicate | actives 0.4% (n = 4,000) | fluorescence ratio F(max-min)/F0 at 10 µM | shares compounds with MrgX1 antag | Fluo-4 fluorescence ratio; hits give high values;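 active = calcium fluorescence ratio, averaged over duplicates, at least 3 SD of the buffer-well ratio, meaning a nonspecific response in receptor-free cells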;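 also: untransfected parental HEK293 lacking MrgX1 used as counterscreen for MrgX1 allosteric activators; fluorescence change taken during the second addition on a kinetic imager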
HEK293 Ca cntr2 = calcium response in parental HEK293 cells, primary screen, counter-screen for MrgX1 agonist project, cell-based, Fluo-4 calcium flux, duplicate, agonist mode; shares compounds with MrgX1 antag; Fluo-4 calcium fluorescence (FDSS); hits give high values; fluorescence ratio F(max-min)/F0 at 10 µM; actives 8.7% (n = 4,000);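 active = calcium fluorescence ratio at least three times the spread of buffer wells, meaning a non-specific response in parental cells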
Large screens that a line does not name were inactive (follow-up assays come after a bar, where shown).

COc1ccccc1CN=Cc1[nH]c2ccc(Br)c(Cl)c2c1O	none
CN(Cc1cnccn1)Cc1nc(Cc2ccccc2F)no1	MrgX1 PAM 10 | MrgX1 PAM conf inactive | HEK293 Ca flux inactive | HEK293 Ca counter inactive | HEK293 Ca cntr2 inactive
COC(=O)c1ccccc1NC(=O)Cn1cc2c(n1)CCC(C)C2 (centres undefined)	MrgX1 PAM 23 | MrgX1 PAM conf inactive | HEK293 Ca flux inactive | HEK293 Ca counter inactive | HEK293 Ca cntr2 inactive
O=C(N=C1SCC(=O)N1c1ccccc1Cl)c1ccco1	none
CCN1CCN(c2nc(C)c3c(n2)CC(C)CC3=O)CC1 (centres undefined)	MrgX1 PAM 8 | MrgX1 PAM conf inactive | HEK293 Ca flux inactive | HEK293 Ca counter inactive | HEK293 Ca cntr2 inactive
COc1ccccc1C(=O)C1CCCN(C(=O)c2cc(C(C)C)no2)C1 (centres undefined)	none
Cc1noc(C)c1COC(=O)COc1ccc(C#N)cc1	none
COc1ccc(CNC(=O)CCCCCNc2nc(=S)[nH]c3ccccc23)cc1	none
Cc1ccccc1-n1ncc2c1CC(C)(C)CC2NC(=O)c1snnc1C (centres undefined)	MrgX1 PAM 10 | MrgX1 PAM conf 7.8% | HEK293 Ca flux inactive | HEK293 Ca counter inactive | HEK293 Ca cntr2 inactive
S=C(Nc1ccccc1)Nc1nc2ccccc2n1CCOc1ccccc1	none
O=C(CSc1ccc2nnc(-c3ccccn3)n2n1)NCc1ccco1	none
CCC1=C(OC(=O)N(CC)CC)N2C(=O)OC(=NCC3CC3)[C@]2(Cc2ccccc2)[C@H]2C1=CC[C@H]1C(=O)N(CC(=O)OC)C(=O)[C@H]12	none
O=C(Cn1cc2c(n1)CCCCC2)Nc1ccccc1Cl	MrgX1 PAM 8 | MrgX1 PAM conf inactive | HEK293 Ca flux inactive | HEK293 Ca counter inactive | HEK293 Ca cntr2 inactive
COc1ccccc1NC(=S)N(Cc1ccccc1)Cc1ccccn1	MrgX1 PAM 6.6 | MrgX1 PAM conf inactive | HEK293 Ca flux inactive | HEK293 Ca counter inactive | HEK293 Ca cntr2 inactive
CC(Nc1nc(-c2ccc(F)cc2)cs1)c1nc2cc(Cl)c(Cl)cc2n1CCOCCO (centres undefined)	none
CCC(c1nnnn1Cc1cccs1)N1CCN(C(=O)c2ccco2)CC1 (centres undefined)	MrgX1 PAM 7.1 | MrgX1 PAM conf inactive | HEK293 Ca flux inactive | HEK293 Ca counter inactive | HEK293 Ca cntr2 inactive
CCOc1ccc(NC(=O)c2sc3nc(C)nc(N4CCOCC4)c3c2C)cc1	none
Cc1ccc2nc3c(c(Nc4ccc(O)cc4)c2c1)CCC3	none
COc1cc(C(O)C(=O)O)ccc1O (centres undefined)	none (no result: Kir21 block, RGS4 inh, RGS4 pot)
CCCOc1ccc(NC(=O)c2c(-c3ccccc3)noc2C)cc1	none
Cc1onc(-c2c(Cl)cccc2Cl)c1C(=O)NC1CCCCC1	none
Cc1nn(-c2ccc(Cl)cc2)c(=O)c2ccccc12	none
CN(c1ccc(C(=O)Nc2ccc(Cl)cn2)cc1)S(=O)(=O)c1ccccc1	MrgX1 PAM 9.7 | MrgX1 PAM conf inactive | HEK293 Ca flux inactive | HEK293 Ca counter inactive | HEK293 Ca cntr2 inactive
O=C(Cn1cc2c(n1)CCCC2)Nc1ccccc1Br	MrgX1 PAM 22 | MrgX1 PAM conf inactive | HEK293 Ca flux inactive | HEK293 Ca counter inactive | HEK293 Ca cntr2 inactive
Brc1cccc(-c2nnc3sc(CNCc4ccco4)cn23)c1	none
C/C(=N/NC(=O)c1nnn(-c2nonc2N)c1-c1ccccc1)c1ccncc1	none
CN1C(=O)CSC1=NC12CC3CC(CC(C3)C1)C2	MrgX1 PAM 8.2 | MrgX1 PAM conf inactive | HEK293 Ca flux inactive | HEK293 Ca counter inactive | HEK293 Ca cntr2 inactive
Cc1ccc(-c2cc3onc(-c4ccccc4)c3c(=O)n2C)cc1	MrgX1 PAM 21 (no result: Kir21 block, RGS4 inh, RGS4 pot) | MrgX1 PAM conf inactive | HEK293 Ca flux inactive | HEK293 Ca counter inactive | HEK293 Ca cntr2 inactive
COc1cccc(-n2c(C)cc(/C=C3/C(=N)N4C(=NC3=O)SN=C4S(C)(=O)=O)c2C)c1	MrgX1 PAM 32 | MrgX1 PAM conf 2.0% | HEK293 Ca flux inactive | HEK293 Ca counter inactive | HEK293 Ca cntr2 inactive
CCC(C)c1ccccc1NC(=S)NC(=O)c1ccco1 (centres undefined)	MrgX1 PAM 7.43 | MrgX1 PAM conf inactive | HEK293 Ca flux inactive | HEK293 Ca counter inactive | HEK293 Ca cntr2 inactive
COc1ccccc1CN1C(=O)c2ccccc2C1C(=O)NC1CCC(C)CC1 (centres undefined)	MrgX1 PAM 9.8 | MrgX1 PAM conf inactive | HEK293 Ca flux inactive | HEK293 Ca counter inactive | HEK293 Ca cntr2 inactive
COc1cc(C2CC(=O)c3cnc(N)nc3C2)cc(OC)c1OC (centres undefined)	none
N=C1/C(=C/c2ccc(OCc3ccccc3F)cc2)C(=O)N=C2SC(CC(=O)N3CCOCC3)=NN12	MrgX1 PAM 35 | MrgX1 PAM conf 21% | HEK293 Ca flux inactive | HEK293 Ca counter inactive | HEK293 Ca cntr2 inactive
COc1ccc(S(=O)(=O)N2CCC(C(=O)N3CCc4ccccc4C3)CC2)cc1C	none
C/C(=N\NC(=O)CNc1cccc(C(F)(F)F)c1)c1cccs1	none
Cc1ccccc1-n1ncc2c1CC(C)(C)CC2NC(=O)CCC(F)(F)F (centres undefined)	MrgX1 PAM 9.8 | MrgX1 PAM conf inactive | HEK293 Ca flux inactive | HEK293 Ca counter inactive | HEK293 Ca cntr2 inactive
COc1ccc(CN(CC2CCCO2)C(=O)c2cc3sccc3n2C)c(OC)c1 (centres undefined)	MrgX1 PAM 6.5 | MrgX1 PAM conf inactive | HEK293 Ca flux inactive | HEK293 Ca counter inactive | HEK293 Ca cntr2 inactive

Assay outcomes: PubChem, Johns Hopkins Ion Channel Center
